Assay results collected from several papers.
Target: Serine/threonine-protein kinase pim-3 (PIM3, Homo sapiens, UniProt Q86V86)

Structure (SMILES) | read-out | method | concentration | remaining binding
O=C(NCCCN1CCOCC1)c1ccc(Nc2nccc(-c3cc4ccccc4s3)n2)cc1 | binding | competition with immobilised ligand | 1 µM | 91%
CNC(=O)[C@@H]1CC[C@@H](n2c(-c3ccc4cnccc4c3)nc3ccc(C(=O)NCc4cccc(C(N)=O)c4)cc32)C1 | binding | competition with immobilised ligand | 1 µM | 100%
O=C(Nc1c[nH]nc1C(=O)NC1CCNCC1)c1cc(F)cc(F)c1 | binding | competition with immobilised ligand | 1 µM | 88%
Cc1cnc(Nc2ccc(C(=O)N3CCC(N4CCCC4)CC3)cc2)nc1-c1cc2ccccc2s1 | binding | competition with immobilised ligand | 1 µM | 60%
CN(C)c1nccc(-c2cnc3ncccn23)n1 | binding | – | 1 µM | 88%
c1cncc(-c2cccc(Nc3nccc(NC4CCCCC4)n3)c2)c1 | binding | competition with immobilised ligand | 10 µM | 71%
Cc1cnn2ncc(-c3ccnc(N(C)C)n3)c2c1 | binding | – | 1 µM | 85%
COc1cnc(Nc2cccc(S(N)(=O)=O)c2)nc1N1CCN(c2ccccc2)CC1 | binding | competition with immobilised ligand | 1 µM | 94%
N#CC1(c2ccccn2)CCN(Cc2cc(C(=O)N3CCCC3)c(=O)n3ccccc23)CC1 | cell-free assay | competition with immobilised ligand | 1 µM | 99%
N#Cc1ccccc1CSc1nnc2c(n1)[nH]c1ccccc12 | binding | competition with immobilised ligand | 10 µM | 74%
Cc1nccc(COC(=O)N2C[C@@H]3[C@@H](CNC(=O)c4ccc5[nH]nnc5c4)[C@@H]3C2)n1 | cell-free assay | competition with immobilised ligand | 1 µM | 97%
COc1ccnn2ncc(-c3ccnc(N(C)C)n3)c12 | binding | – | 1 µM | 81%
C[C@@H]1CN(c2ccc3ncc(-c4ccc5[nH]nc(C6CC6)c5c4)n3n2)C[C@H](C)O1 | binding | competition with immobilised ligand | 50 nM | 81%
CC1CCCN1c1nccc(-c2cnn3ncccc23)n1 (stereo not drawn) | binding | – | 1 µM | 100%
CC(=O)Nc1c(C(C)=O)c(=O)n(C)c2nc(-c3ccc(Cl)cc3Cl)c(-c3ccc(Cl)cc3)cc12 | cell-free assay | competition with immobilised ligand | 1 µM | 100%
N[C@@H]1CCN(c2nccc(-c3cnn4ncccc34)n2)C1 | binding | – | 1 µM | 100%
CO[C@H]1CC[C@H](CNc2ccc(S(=O)(=O)NC(=O)c3ccc(N4CCN(CC5=C(c6ccc(Cl)cc6)CC(C)(C)CC5)CC4)cc3Oc3cnc4[nH]ccc4c3)cc2[N+](=O)[O-])CC1 | cell-free assay | competition with immobilised ligand | 1 µM | 74%
F[C@@H]1CCN(c2nccc(-c3cnn4ncccc34)n2)C1 | binding | – | 1 µM | 100%
CSc1cccnc1N1CCN(Cc2nc3ccccc3[nH]2)CC1 | cell-free assay | competition with immobilised ligand | 1 µM | 94%
C[C@H]1CCN(c2nccc(-c3cnn4ncccc34)n2)C1 | binding | – | 1 µM | 81%
CCCOc1ccc([C@@H]2[C@@H](C(=O)O)[C@H](c3ccc4c(c3)OCO4)CN2CC(=O)Nc2c(CC)cccc2CC)cc1 | cell-free assay | competition with immobilised ligand | 1 µM | 95%
CC(C)(C)c1ccc(-c2nc(CBr)nn2-c2cccc(O)c2)cc1 | cell-free assay | competition with immobilised ligand | 10 µM | 100%
CCc1ccccc1C(=O)Nc1n[nH]c2c(C)c(F)c(C3C(C#N)=C(C)N(C)C(C)=C3C#N)cc12 | cell-free assay | competition with immobilised ligand | 1 µM | 100%
O=C(c1ccc(Nc2nccc(-c3cc4ccccc4s3)n2)cc1)N1CCC(N2CCCC2)CC1 | binding | competition with immobilised ligand | 1 µM | 78%
